Measured values published in ChEMBL document CHEMBL1142436, “Design and synthesis of 4-substituted indolo[3,2-e][1,2,3]triazolo[1,5-a]pyrimidine derivatives with antitumor activity” (2008).

Legend:
Type in all cases: functional
[1] = system: HL-60; test: Growth inhibition of human HL60 cells after 48 hrs; details: HL-60, 48 h
How it was run: (§1)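 NCI ~60-line screen. Cells were grown in RPMI 1640 with 5% FBS and 2 mM L-glutamine and plated at 5000–40000 cells/well. After a 24 h preincubation, five drug concentrations from DMSO stocks were added for 48 h at 37 °C. Cells were TCA-fixed, stained with SRB and read at 515 nm. GI50 was taken from time-zero and control absorbances and reported as pGI50.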

[2] = system: K562; test: Growth inhibition of human K562 cells after 48 hrs; details: K562, 48 h; how it was run: as §1
[3] = system: BT-549; test: Growth inhibition of human BT549 cells after 48 hrs; details: BT-549, 48 h; how it was run: as §1
[4] = system: T47D; test: Growth inhibition of human T47D cells after 48 hrs
How it was run: (§2)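 NCI 60-line screen: cells in RPMI 1640 with 5% FBS and 2 mM L-glutamine, plated at 5000–40000 cells/well, grown 24 h (37 °C, 5% CO₂), then exposed to five 10-fold or ½-log dilutions (DMSO stock) for 48 h. Fixed with TCA (final 10% for adherent cells, 16% for suspension cells), then SRB stained with absorbance at 515 nm. GI50 from percentage growth relative to time-zero and control wells.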

[5] = system: SR; test: Growth inhibition of human SR cells after 48 hrs; how it was run: as §2
[6] = system: NCI-H23; test: Growth inhibition of human NCI-H23 cells after 48 hrs; details: Homo sapiens, NCI-H23, 48 h; how it was run: as §1
[7] = system: NCI-H522; test: Growth inhibition of human NCI-H522 cells after 48 hrs; details: NCI-H522, 48 h; how it was run: as §1
[8] = system: HCC 2998; test: Growth inhibition of human HCC2998 cells after 48 hrs; details: HCC 2998, 48 h; how it was run: as §1
[9] = system: HCT-15; test: Growth inhibition of human HCT15 cells after 48 hrs; details: HCT-15, 48 h; how it was run: as §1
[10] = system: SW-620; test: Growth inhibition of human SW620 cells after 48 hrs; details: SW-620, 48 h; how it was run: as §2
[11] = system: U-251; test: Growth inhibition of human U251 cells after 48 hrs; details: U-251, 48 h; how it was run: as §2
[12] = system: LOX IMVI; test: Growth inhibition of human LOXIMVI cells after 48 hrs; how it was run: as §1
[13] = system: Malme-3M; test: Growth inhibition of human MALME3M cells after 48 hrs; how it was run: as §1
[14] = system: M14; test: Growth inhibition of human M14 cells after 48 hrs; details: M14, 48 h; how it was run: as §1
[15] = system: IGROV-1; test: Growth inhibition of human IGROV1 cells after 48 hrs; details: IGROV-1, 48 h; how it was run: as §1
[16] = system: OVCAR-3; test: Growth inhibition of human OVCAR-3 cells after 48 hrs; details: OVCAR-3, 48 h; how it was run: as §1
[17] = system: OVCAR-5; test: Growth inhibition of human OVCAR5 cells after 48 hrs; details: OVCAR-5, 48 h; how it was run: as §1
[18] = system: SK-OV-3; test: Growth inhibition of human SKOV3 cells after 48 hrs; details: SK-OV-3, 48 h; how it was run: as §2
[19] = system: A498; test: Growth inhibition of human A498 cells after 48 hrs; details: A498, 48 h; how it was run: as §1
[20] = system: CAKI-1; test: Growth inhibition of human CAKI1 cells after 48 hrs; details: CAKI-1, 48 h; how it was run: as §1
[21] = system: DU-145; test: Growth inhibition of human DU145 cells after 48 hrs; details: DU-145, 48 h; how it was run: as §1
[22] = system: MCF7; test: Growth inhibition of human MCF7 cells after 48 hrs; details: MCF7, 48 h; how it was run: as §1
[23] = system: MDA-MB-231; test: Growth inhibition of human MDA-MB-231 cells after 48 hrs; details: MDA-MB-231, 48 h; how it was run: as §1
[24] = read-out: Log LC50 (the source's name) (converted)

**Q.** With `Cn1c2ccccc2c2c(=O)n(CCCC(=O)NCC(=O)N(C(=O)NC3CCCCC3)C3CCCCC3)c3c(-c4ccccc4)nnn3c21` as the compound, how does the GI50 [1] read?
**A.** 2.88 µM

**Q.** What about the LC50 [1] of the same compound?
**A.** > 100 µM

**Q.** What about the TGI ([1]; read-out: pTGI (converted)) of the same compound?
**A.** 8.32 µM

**Q.** And the GI50 [2]?
**A.** 22.9 µM

**Q.** What about the LC50 [2] of the same compound?
**A.** > 50.1 µM

**Q.** And the TGI ([2]; read-out: pTGI (converted))?
**A.** > 100 µM

**Q.** And the GI50 [3]?
**A.** 26.9 µM

**Q.** And the CC50 [4, 24]?
**A.** > 100 µM

**Q.** And the TGI ([4]; read-out: pTGI (converted))?
**A.** > 100 µM

**Q.** And the GI50 [5]?
**A.** 3.02 µM

**Q.** What about the LC50 [5] of the same compound?
**A.** 8.51 µM

**Q.** What about the TGI ([5]; read-out: pTGI (converted)) of the same compound?
**A.** 5.13 µM

**Q.** And the GI50 [6]?
**A.** 15.5 µM

**Q.** And the CC50 [6, 24]?
**A.** 69.2 µM

**Q.** What about the TGI ([6]; read-out: pTGI (converted)) of the same compound?
**A.** 33.1 µM

**Q.** And the GI50 [7]?
**A.** 15.8 µM

**Q.** And the LC50 [7]?
**A.** > 100 µM

**Q.** And the TGI ([7]; read-out: pTGI (converted))?
**A.** 81.3 µM

**Q.** And the GI50 [8]?
**A.** 10.2 µM

**Q.** What about the LC50 [8] of the same compound?
**A.** 70.8 µM

**Q.** And the TGI ([8]; read-out: pTGI (converted))?
**A.** 26.9 µM

**Q.** And the GI50 [9]?
**A.** 10.7 µM

**Q.** And the LC50 [9]?
**A.** > 100 µM

**Q.** What about the TGI ([9]; read-out: pTGI) of the same compound?
**A.** > 100 µM

**Q.** What about the GI50 [10] of the same compound?
**A.** 3.8 µM

**Q.** And the LC50 (lethal concentration, 50% cell kill) [10]?
**A.** > 100 µM

**Q.** What about the TGI ([10]; read-out: pTGI (converted)) of the same compound?
**A.** > 100 µM

**Q.** And the GI50 [11]?
**A.** 12.3 µM

**Q.** And the LC50 [11]?
**A.** > 100 µM

**Q.** And the TGI ([11]; read-out: pTGI (converted))?
**A.** 38 µM

**Q.** And the GI50 [12]?
**A.** 13.2 µM

**Q.** And the LC50 (lethal concentration, 50% cell kill) [12]?
**A.** > 100 µM

**Q.** What about the TGI ([12]; read-out: pTGI (converted)) of the same compound?
**A.** 97.7 µM

**Q.** And the GI50 [13]?
**A.** 46.8 µM

**Q.** What about the LC50 [13] of the same compound?
**A.** > 100 µM

**Q.** And the TGI ([13]; read-out: pTGI (converted))?
**A.** > 100 µM

**Q.** And the GI50 [14]?
**A.** 30.9 µM

**Q.** And the LC50 [14]?
**A.** > 100 µM

**Q.** And the TGI ([14]; read-out: pTGI (converted))?
**A.** > 100 µM

**Q.** What about the GI50 [15] of the same compound?
**A.** 2.82 µM

**Q.** What about the LC50 [15] of the same compound?
**A.** > 100 µM

**Q.** What about the TGI ([15]; read-out: pTGI (converted)) of the same compound?
**A.** 33.1 µM

**Q.** What about the GI50 [16] of the same compound?
**A.** 19.5 µM

**Q.** What about the LC50 [16] of the same compound?
**A.** > 100 µM

**Q.** And the TGI ([16]; read-out: pTGI (converted))?
**A.** 95.5 µM

**Q.** What about the GI50 [17] of the same compound?
**A.** 15.5 µM

**Q.** And the LC50 (concentration killing 50% of cells) [17]?
**A.** 69.2 µM

**Q.** What about the TGI ([17]; read-out: pTGI (converted)) of the same compound?
**A.** 32.4 µM

**Q.** What about the LC50 [18] of the same compound?
**A.** 33.9 µM

**Q.** And the TGI ([18]; read-out: pTGI (converted))?
**A.** 18.6 µM

**Q.** What about the GI50 [19] of the same compound?
**A.** 30.9 µM

**Q.** What about the CC50 [19, 24] of the same compound?
**A.** > 100 µM

**Q.** What about the TGI ([19]; read-out: pTGI (converted)) of the same compound?
**A.** > 100 µM

**Q.** What about the GI50 [20] of the same compound?
**A.** 32.4 µM

**Q.** What about the LC50 (concentration killing 50% of cells) [20] of the same compound?
**A.** > 100 µM

**Q.** And the TGI ([20]; read-out: pTGI (converted))?
**A.** 37.2 µM

**Q.** What about the GI50 [21] of the same compound?
**A.** 18.6 µM

**Q.** And the LC50 [21]?
**A.** > 100 µM

**Q.** What about the TGI ([21]; read-out: pTGI (converted)) of the same compound?
**A.** > 100 µM

**Q.** And the GI50 [22]?
**A.** 3.63 µM

**Q.** What about the LC50 [22] of the same compound?
**A.** > 100 µM

**Q.** And the TGI ([22]; read-out: pTGI (converted))?
**A.** > 100 µM

**Q.** And the GI50 [23]?
**A.** 12.3 µM

**Q.** And the LC50 (concentration killing 50% of cells) [23]?
**A.** > 100 µM

**Q.** What about the TGI ([23]; read-out: pTGI (converted)) of the same compound?
**A.** 38 µM
